Source: ChEMBL document CHEMBL1123363, “(5-Amino-1,3-dimethyl-1H-pyrazol-4-yl)(2-fluorophenyl)methanones . A series of novel potential antipsychotic agents” (J Med Chem, 1986)

Experiments:
[1] = target: T1, Adrenergic receptor alpha-1 (Rattus norvegicus, UniProt P15823+P23944+P43140)
T1 sequence (P15823 whole entry): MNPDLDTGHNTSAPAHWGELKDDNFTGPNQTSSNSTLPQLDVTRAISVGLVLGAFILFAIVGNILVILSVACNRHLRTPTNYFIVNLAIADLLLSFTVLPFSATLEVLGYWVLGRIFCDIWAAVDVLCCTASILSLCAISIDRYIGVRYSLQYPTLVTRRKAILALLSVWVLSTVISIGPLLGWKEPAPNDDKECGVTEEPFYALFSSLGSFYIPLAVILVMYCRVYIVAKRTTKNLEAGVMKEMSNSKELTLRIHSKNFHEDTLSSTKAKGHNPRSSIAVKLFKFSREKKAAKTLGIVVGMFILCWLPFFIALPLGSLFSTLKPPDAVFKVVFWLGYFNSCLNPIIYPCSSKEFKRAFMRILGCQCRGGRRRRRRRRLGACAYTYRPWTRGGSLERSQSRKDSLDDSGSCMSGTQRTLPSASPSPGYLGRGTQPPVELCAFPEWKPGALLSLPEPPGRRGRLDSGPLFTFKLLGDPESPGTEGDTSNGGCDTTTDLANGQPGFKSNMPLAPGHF
T1 sequence (P23944 whole entry): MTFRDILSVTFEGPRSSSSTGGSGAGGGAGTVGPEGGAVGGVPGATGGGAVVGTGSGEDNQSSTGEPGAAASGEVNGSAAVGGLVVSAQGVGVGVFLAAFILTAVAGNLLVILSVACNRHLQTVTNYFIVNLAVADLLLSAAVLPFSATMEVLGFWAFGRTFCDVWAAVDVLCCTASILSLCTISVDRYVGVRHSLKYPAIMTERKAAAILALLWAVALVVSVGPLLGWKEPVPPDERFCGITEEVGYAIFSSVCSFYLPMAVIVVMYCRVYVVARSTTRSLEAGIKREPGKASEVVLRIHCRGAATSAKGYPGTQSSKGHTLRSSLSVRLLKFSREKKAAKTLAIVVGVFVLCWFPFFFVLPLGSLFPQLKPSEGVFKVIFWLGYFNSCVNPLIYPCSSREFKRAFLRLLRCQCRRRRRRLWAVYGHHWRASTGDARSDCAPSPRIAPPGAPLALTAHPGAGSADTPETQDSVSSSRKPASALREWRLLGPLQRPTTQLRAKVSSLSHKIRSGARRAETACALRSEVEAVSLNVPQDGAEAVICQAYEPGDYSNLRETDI
T1 sequence (P43140 whole entry): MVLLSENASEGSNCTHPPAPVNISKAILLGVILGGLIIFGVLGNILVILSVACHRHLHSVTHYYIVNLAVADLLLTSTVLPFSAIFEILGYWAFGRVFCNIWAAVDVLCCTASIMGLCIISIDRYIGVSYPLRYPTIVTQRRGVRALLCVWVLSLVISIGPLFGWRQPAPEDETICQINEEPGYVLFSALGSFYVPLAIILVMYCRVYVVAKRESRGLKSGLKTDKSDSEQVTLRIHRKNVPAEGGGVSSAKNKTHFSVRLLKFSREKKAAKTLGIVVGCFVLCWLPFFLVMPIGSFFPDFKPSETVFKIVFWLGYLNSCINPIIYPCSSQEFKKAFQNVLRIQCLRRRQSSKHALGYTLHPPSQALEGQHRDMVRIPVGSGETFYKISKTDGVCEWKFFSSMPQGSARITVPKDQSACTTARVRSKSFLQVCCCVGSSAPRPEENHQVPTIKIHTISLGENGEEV

[2] = target: Serotonin 2 (5-HT2) receptor (Rattus norvegicus, UniProt P30994+P08909+P14842); experiment: Binding affinity towards 5-hydroxytryptamine 2 receptor in rat brain using [3H]spiroperidol; format: tissue-based
Outline: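 Serotonin-2 sites in rat cerebral cortex membranes (male Long-Evans, 150–250 g) with [3H]spiroperidol at 0.2 nM final. (+)-Butaclamol at 1.0 μM final was the reference. IC50 from four or five concentrations by nonlinear curve fitting.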

Rattus norvegicus = experiment: Antagonized affect on the accumulation of the brain dopamine induced by butyrolactone (GBL) at 25 mg/kg after intraperitoneal administration; format: functional; set-up: scale not given: the % may be the effect or the level left
Outline: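 Rats received test compound ip 30 min before γ-butyrolactone (750 mg/kg ip) and were killed 1 h after GBL. Dopamine in brain minus brain stem and cerebellum (four to six rats) was measured spectrofluorometrically and expressed as % of the GBL-treated group.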

[3] = Inhibition of sidman avoidance in squirrel monkeys after peroral administration; format: functional; conditions: po
Outline: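 Mature squirrel monkeys, trained on a modified Sidman avoidance lever schedule, were dosed orally and tested in 6-h sessions. Inhibition was expressed as % of each animal's own nondrug responding. At least three doses were given to four animals, with sessions at least 1 week apart. ED50 from nonlinear regression.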

Compound	IC50 [1]	IC50 [2]	Control (Rattus norvegicus)	ED50 [3]
Cc1nn(C)c(NC(=O)CNCCCN2CCCCC2C)c1C(=O)c1ccccc1F (stereo unspecified)	> 10 µM	> 10 µM	91.2%	12.7 mg/kg
CCN(CC)CC(=O)Nc1c(C(=O)c2ccccc2F)c(C)nn1C				15.6 mg/kg
Cc1nn(C)c(N)c1C(=O)c1ccccc1F	> 10 µM			
